From ChEMBL document CHEMBL4765328 (Eur J Med Chem, 2020)
pIC50: −log10 of the molar value. The source made the active and inactive calls. The calls are words filed in the database; no cut-off is given here.

Legend:
HeLa [1] = assay: Antiproliferative activity against human HeLa cells assessed as inhibition of cell growth; type: functional, cell-based
In short: (§1)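 Growth inhibition of cancer cell lines read from dose-response curves; IC50 as mean ± SEM of at least three independent experiments.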

HT-29 = assay: Antiproliferative activity against human HT-29 cells assessed as inhibition of cell growth; type: functional, cell-based; in short: as §1
Daoy = assay: Antiproliferative activity against human Daoy cells assessed as inhibition of cell growth; type: functional, cell-based
In short: (§2)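 Compounds from 10 mM DMSO stocks; final DMSO ≤0.25%. Growth inhibition of cancer cell lines read from dose-response curves; IC50 as mean ± SEM of at least three independent experiments.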

HL-60 = assay: Antiproliferative activity against human HL-60 cells assessed as inhibition of cell growth; type: functional, cell-based; in short: as §1
SEM cells = assay: Antiproliferative activity against human SEM cells assessed as inhibition of cell growth; type: functional, cell-based; in short: as §2
Jurkat = assay: Antiproliferative activity against human Jurkat cells assessed as inhibition of cell growth; type: functional, cell-based; in short: as §2
[2] = Inhibition of bovine brain tubulin polymerisation preincubated with compound followed by GTP addition and measured after 20 mins by turbidimetry based spectrophotometric method; type: tissue-based, Bos taurus
In short: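 Bovine brain tubulin (10 µM) in glutamate buffer, preincubated with varying compound concentrations at 30 °C, then cooled to 0 °C. GTP added to 0.4 mM final, then warmed to 30 °C in a recording spectrophotometer. Assembly followed by turbidity at 350 nm.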

Bos taurus [3] = organism: Bos taurus; assay: Inhibition of [3H]colchicine binding to bovine brain tubulin at 5 uM relative to control
In short: (§3)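 [3H]colchicine binding to purified tubulin, with tubulin at 0.5 µM and colchicine at 5 µM. Compounds tested at 5 and 0.5 µM. CA-4 was run in contemporaneous experiments for comparison.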

Bos taurus [4] = organism: Bos taurus; assay: Inhibition of [3H]colchicine binding to bovine brain tubulin at 0.5 uM relative to control; type: tissue-based; in short: as §3
[5] = Antitumor activity mouse E0771 cells implanted in C57BL/6 mouse assessed as reduction tumor growth at 30 mg/kg, ip administered every other day relative to control; type: functional, EO771; set-up: scale not given: the % may be the effect or the level left
In short: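 Female C57BL/6 mice, seven weeks old, injected orthotopically into the mammary fat pad with 4 × 10^5 E0771 cells. Palpable tumours randomised into groups, dosed intraperitoneally every other day in DMSO vehicle, 100 µL final volume; vehicle-only controls. Caliper volume V=(D×d²)/2, tumour weight taken at end; n=5 mice/group; body weight monitored; two-way ANOVA with Bonferroni.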

[6] = Cytotoxicity against human PBL assessed as inhibition of cell growth; type: cell-based; conditions: peripheral blood lymphocytes (PBL)
In short: (§4)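 Peripheral blood lymphocytes from healthy donors, tested either unstimulated or stimulated with PHA; DMSO ≤0.25% final. Values are mean ± SEM of three separate experiments.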

[7] = Cytotoxicity against PHA-stimulated human PBL assessed as inhibition of cell growth; type: cell-based; conditions: PHA-stimulated peripheral blood lymphocytes (PBL); in short: as §4
[8] = Cytotoxicity against normal human astrocytes assessed as inhibition of cell growth; type: cell-based, Astrocyte
HeLa [9] = assay: Induction of microtubule network depolymerization in human HeLa cells assessed as appearance of disorganised microtubules at 10 nM after 24 hrs by immunofluorescence staining based confocal microscopic analysis; type: cell-based
In short: (§5)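 HeLa cells treated 24 h at 10, 50 or 100 nM. They were then fixed in cold 4% formaldehyde for 15 min and stained with anti-β-tubulin for 2 h at room temperature. Alexa 488 secondary and DAPI counterstain followed; imaged by confocal microscopy at 20X.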

HeLa [10] = assay: Induction of microtubule network depolymerization in human HeLa cells assessed as appearance of disorganised microtubules at 50 nM after 24 hrs by immunofluorescence staining based confocal microscopic analysis; type: cell-based; in short: as §5
HeLa [11] = assay: Induction of microtubule network depolymerization in human HeLa cells assessed as appearance of disorganised microtubules at 100 nM after 24 hrs by immunofluorescence staining based confocal microscopic analysis; type: cell-based; in short: as §5
HeLa [12] = assay: Induction of apoptosis in human HeLa cells assessed as viable cells at 10 nM measured after 24 hrs by Annexin V-FITC/propidium iodide staining based flow cytometry (reference value: 97.28 %); type: functional; conditions: read-out: Activity
HeLa [13] = assay: Induction of apoptosis in human HeLa cells assessed as early apoptotic cells at 10 nM measured after 24 hrs by Annexin V-FITC/propidium iodide staining based flow cytometry (reference value: 0.96 %); type: functional
HeLa [14] = assay: Induction of apoptosis in human HeLa cells assessed as late apoptotic cells at 10 nM measured after 24 hrs by Annexin V-FITC/propidium iodide staining based flow cytometry (reference value: 1.22 %); type: functional
HeLa [15] = assay: Induction of apoptosis in human HeLa cells assessed as necrotic cells at 10 nM measured after 24 hrs by Annexin V-FITC/propidium iodide staining based flow cytometry (reference value: […]); type: functional
HeLa [16] = assay: Induction of apoptosis in human HeLa cells assessed as viable cells at 10 nM measured after 48 hrs by Annexin V-FITC/propidium iodide staining based flow cytometry (reference value: 97.28 %); type: functional; conditions: read-out: Activity
HeLa [17] = assay: Induction of apoptosis in human HeLa cells assessed as early apoptotic cells at 10 nM measured after 48 hrs by Annexin V-FITC/propidium iodide staining based flow cytometry (reference value: 0.96 %); type: functional
HeLa [18] = assay: Induction of apoptosis in human HeLa cells assessed as late apoptotic cells at 10 nM measured after 48 hrs by Annexin V-FITC/propidium iodide staining based flow cytometry (reference value: 1.22 %); type: functional
HeLa [19] = assay: Induction of apoptosis in human HeLa cells assessed as necrotic cells at 10 nM measured after 48 hrs by Annexin V-FITC/propidium iodide staining based flow cytometry (reference value: […]); type: functional
HeLa [20] = assay: Induction of mitochondrial membrane potential loss in human HeLa cells assessed as cells with depolarized mitochondrial membrane at 10 nM after 24 hrs by JC-1 dye-based flow cytometric analysis (reference value: 7.8 %); type: functional
HeLa [21] = assay: Induction of mitochondrial membrane potential loss in human HeLa cells assessed as cells with depolarized mitochondrial membrane at 10 nM after 48 hrs by JC-1 dye-based flow cytometric analysis (reference value: 7.8 %); type: functional
HeLa [22] = assay: Induction of mitochondrial membrane potential loss in human HeLa cells assessed as cells with polarized mitochondrial membrane at 10 nM after 24 hrs by JC-1 dye-based flow cytometric analysis (reference value: 92.0 %); type: functional
HeLa [23] = assay: Induction of mitochondrial membrane potential loss in human HeLa cells assessed as cells with polarized mitochondrial membrane at 10 nM after 48 hrs by JC-1 dye-based flow cytometric analysis (reference value: 92.0 %); type: functional

SMILES | pIC50 (HeLa [1]) | pIC50 (HT-29) | pIC50 (HL-60) | pIC50 (Jurkat) | pIC50 [2] | inhibition (Bos taurus [3]) [%] | inhibition (Bos taurus [4]) [%] | pIC50 (Daoy) | pIC50 (SEM cells) | also measured
COc1cc(C(=O)c2c(N)oc3cc(F)ccc23)cc(OC)c1OC | 6.23 | 6.17 | 6.38 | 6.52 |  |  |  | 6.07 | 6.48 | 
CCOc1cccc2c(C(=O)c3cc(OC)c(OC)c(OC)c3)c(N)oc12 | 5.90 | 6.04 | 6.37 | 6.41 |  |  |  | 5.78 | 6.41 | 
COc1cc(C(=O)c2c(N)oc3cc(O)ccc23)cc(OC)c1OC | 6.23 | 5.47 | 6.55 | 6.52 |  |  |  | 6.37 | 6.43 | 
COc1cc(C(=O)c2c(N)oc3c(OC)cccc23)cc(OC)c1OC | 6.30 | 6.32 | 6.63 | 6.48 |  |  |  | 6.46 | 6.55 | 
COc1cc(C(=O)c2c(N)oc3cccc(OC)c23)cc(OC)c1OC | 5.28 | 5.19 | 5.31 | 5.56 |  |  |  | 5.40 | 5.34 | 
COc1cc(C(=O)c2c(N)oc3c(O)c(OC)ccc23)cc(OC)c1OC | 7.82 | 6.37 | 8.55 | 9.47 | 6.23 | 99 | 87 | 9.49 | 6.59 | 
COc1cc(C(=O)c2c(N)oc3cc(OCc4ccccc4)ccc23)cc(OC)c1OC | 5.01 | 5.06 | 5.15 | 5.36 |  |  |  | < 5.00 | 5.43 | 
COc1ccc(/C=C\c2cc(OC)c(OC)c(OC)c2)cc1OP(=O)([O-])[O-].[Na+].[Na+] [FOSBRETABULIN DISODIUM] |  |  |  |  |  |  |  |  |  | Activity [5]: 26.5%
COc1ccc(/C=C\c2cc(OC)c(OC)c(OC)c2)cc1O [COMBRETASTATIN A4] |  |  |  | 9.10 |  | 97 | 82 | 7.91 |  | 
COc1cc(C(=O)c2c(N)oc3ccccc23)cc(OC)c1OC | 6.38 | 6.23 | 6.47 | 6.41 |  |  |  | 6.43 | 6.60 | 
COc1ccc2oc(N)c(C(=O)c3cc(OC)c(OC)c(OC)c3)c2c1 | 7.25 | 7.20 | 7.44 | 7.53 | 6.30 | 73 |  | 7.44 | 7.41 | 
COc1cc(C(=O)c2c(N)oc3ccc(N)cc23)cc(OC)c1OC | 6.20 | 6.10 | 6.38 | 6.40 |  |  |  | 6.31 | 6.59 | 

Now from value to compound, other results behind:

pIC50 (HeLa [1]) | pIC50 (HT-29) | pIC50 (HL-60) | pIC50 (Jurkat) | pIC50 [2] | inhibition (Bos taurus [3]) [%] | inhibition (Bos taurus [4]) [%] | SMILES | pIC50 (Daoy) | pIC50 (SEM cells) | also measured
8.54 | 8.25 | 8.52 | 8.57 | 6.32 | 99 | 79 | COc1ccc2c(C(=O)c3cc(OC)c(OC)c(OC)c3)c(N)oc2c1 | 9.52 | 8.39 | 
7.64 | 7.75 | 7.38 | 7.57 | 6.29 | 91 | 42 | CCCOc1ccc2c(C(=O)c3cc(OC)c(OC)c(OC)c3)c(N)oc2c1 | 8.36 | 7.53 | 
8.21 | 6.10 | 8.46 | 8.51 |  |  |  | COc1ccc2c(N)c(C(=O)c3cc(OC)c(OC)c(OC)c3)oc2c1 | 8.30 | 8.44 | 
8.96 | 9.22 | 8.46 | 9.48 | 6.41 | 97 | 74 | COc1cc(C(=O)c2c(N)oc3cc(C)ccc23)cc(OC)c1OC | 9.47 | 9.52 | GI50 [6]: > 10000 nM; GI50 [7]: > 10000 nM; GI50 [8]: > 10000 nM; Activity (HeLa [9]): Active; Activity (HeLa [10]): Active; Activity (HeLa [11]): Active; viability at 0.01 µM (HeLa [12]): 74.4%; Activity (HeLa [13]): 10.95%; Activity (HeLa [14]): 2.51%; Activity (HeLa [15]): 12.11%; viability at 0.01 µM (HeLa [16]): 26.4%; Activity (HeLa [17]): 37.13%; Activity (HeLa [18]): 9.35%; Activity (HeLa [19]): 27.08%; Activity (HeLa [20]): 24.8%; Activity (HeLa [21]): 42.6%; Activity (HeLa [22]): 74.9%; Activity (HeLa [23]): 57.3%
8.35 | 8.27 | 8.25 | 8.55 | 6.24 | 92 | 56 | COc1cc(C(=O)c2c(N)oc3cc(Br)ccc23)cc(OC)c1OC | 8.60 | 8.46 | 
